# Tests used:
# [1] = target: T1, Polyunsaturated fatty acid 5-lipoxygenase (Homo sapiens, UniProt P09917); assay: Inhibition of 5-Lipoxygenase (5-LO) of human whole blood (HWB); assay type: tissue-based
# T1 sequence (P09917 whole entry): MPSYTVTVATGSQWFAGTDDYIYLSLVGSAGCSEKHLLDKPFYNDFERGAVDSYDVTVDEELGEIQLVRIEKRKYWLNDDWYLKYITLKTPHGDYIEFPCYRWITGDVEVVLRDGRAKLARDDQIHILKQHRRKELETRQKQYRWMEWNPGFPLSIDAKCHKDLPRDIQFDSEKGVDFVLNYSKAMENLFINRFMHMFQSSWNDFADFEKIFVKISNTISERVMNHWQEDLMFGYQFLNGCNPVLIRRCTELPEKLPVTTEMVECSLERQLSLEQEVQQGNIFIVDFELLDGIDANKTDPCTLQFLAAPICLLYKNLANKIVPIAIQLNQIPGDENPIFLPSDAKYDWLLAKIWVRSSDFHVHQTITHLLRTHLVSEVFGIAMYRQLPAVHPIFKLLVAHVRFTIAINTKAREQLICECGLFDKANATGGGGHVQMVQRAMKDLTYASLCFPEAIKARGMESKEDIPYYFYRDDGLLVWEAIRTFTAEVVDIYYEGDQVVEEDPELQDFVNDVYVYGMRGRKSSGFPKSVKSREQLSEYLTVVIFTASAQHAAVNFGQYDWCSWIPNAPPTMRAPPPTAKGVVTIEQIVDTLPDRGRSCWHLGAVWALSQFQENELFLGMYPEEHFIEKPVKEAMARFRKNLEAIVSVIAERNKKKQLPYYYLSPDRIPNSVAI
# [2] = system: Mus musculus; assay: In vivo potency was determined after oral administration to mice by the PAF (platelet activating factor) induced thrombosis assay; assay type: functional
# Procedure, shortened: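 Male […] mice were dosed orally, then given platelet activating factor to induce thrombosis. ED50 reported in mg/kg.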
# [3] = Bioavailability of compound at 3 mg/kg in guinea pig […]; assay type: ADME, organism-based, Cavia porcellus; settings: in vivo, iv
# Procedure, shortened: (§1)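 Oral bioavailability derived from oral and intravenous pharmacokinetic data. Doses: monkey 5 mg/kg oral vs 3 mg/kg iv; rat and guinea pig 10 mg/kg oral vs 3 mg/kg iv.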
# [4] = Bioavailability of compound at 3 mg/kg in monkey […]; assay type: ADME, organism-based; settings: cercopithecidae, in vivo, iv; procedure, shortened: as §1
# [5] = Oral bioavailability of compound at 5 mg/kg in monkey; assay type: ADME, organism-based; settings: cercopithecidae, in vivo; procedure, shortened: as §1
# [6] = Maximum concentration of compound found in plasma at 5 mg/kg after oral administration; assay type: ADME, organism-based; design: dose 5 mg/kg, route oral; settings: cercopithecidae
# Procedure, shortened: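 Male cynomolgus monkeys, three animals, single 5 mg/kg oral dose with plasma concentration followed over time. Values are mean ± SEM (n = 3), Cmax in μg/mL.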
# [7] = Bioavailability of compound at 10 mg/kg in rat after oral administration; assay type: ADME, organism-based; settings: in vivo; procedure, shortened: as §1
# [8] = Bioavailability of compound at 3 mg/kg in rat […]; assay type: ADME, organism-based; settings: in vivo, iv; procedure, shortened: as §1
# [9] = Bioavailability of compound at 10 mg/kg in guinea pig after oral administration; settings: in vivo
Compound,IC50 [1],ED50 [2],also measured
Cc1nccn1-c1ccc(COc2cc(F)cc(C3(O)CCOCC3)c2)cc1,> 1000 nM,,
Cc1nccn1-c1ccc(COc2cc(F)cc(C3(S(C)(=O)=O)CCOCC3)c2)cc1,> 1000 nM,,
Cc1nccn1-c1ccc(COc2cc(F)cc(C3([S+](C)[O-])CCOCC3)c2)cc1 (stereo unspecified),> 1000 nM,,
CCOC(=O)C1(c2cc(F)cc(OCc3ccc(-n4ccnc4C)cc3)c2)CCOCC1,200 nM,16 mg/kg,
COC1(c2cc(F)cc(OCc3ccc(-n4ccnc4C)cc3)c2)CCOCC1,60 nM,2 mg/kg,
Cc1nccn1-c1ccc(COc2cc(F)cc(C3(C(N)=O)CCOCC3)c2)cc1,340 nM,,bioavailability [3]: 108%; bioavailability [4]: 88%; bioavailability [5]: 88%; Cmax [6]: 1570 ng/mL; bioavailability [7]: 102%; bioavailability [8]: 102%; bioavailability [9]: 108%
Cc1nccn1-c1ccc(COc2cc(F)cc(C3(C(=O)N(C)C)CCOCC3)c2)cc1,810 nM,> 20 mg/kg,
CSC1(c2cc(F)cc(OCc3ccc(-n4ccnc4C)cc3)c2)CCOCC1,72 nM,5 mg/kg,
CC(=O)C1(c2cc(F)cc(OCc3ccc(-n4ccnc4C)cc3)c2)CCOCC1,130 nM,12 mg/kg,
CNC(=O)C1(c2cc(F)cc(OCc3ccc(-n4ccnc4C)cc3)c2)CCOCC1,280 nM,13 mg/kg,
Cc1nccn1-c1ccc(COc2cc(F)cc(C3(C(=O)O)CCOCC3)c2)cc1,> 1000 nM,,
CCOC1(c2cc(F)cc(OCc3ccc(-n4ccnc4C)cc3)c2)CCOCC1,80 nM,5 mg/kg,
